# ChEMBL document CHEMBL3259621, “Novel merosesquiterpene exerts a potent antitumor activity against breast cancer cells in vitro and in vivo” (Eur J Med Chem, 2014)
# pIC50: −log10 of the molar value. Activity calls are given as the source filed them. No cut-off for these calls is given here.
# Assays:
# MCF7 [1] = assay: Cell cycle arrest in human MCF7 cells assessed as accumulation at G2-M phase at 3 uM after 24 hrs by propidium iodide/RNAse staining-based FACS analysis (reference value: 8.20 %); assay type: functional
# MCF7 [2] = assay: Cell cycle arrest in human MCF7 cells assessed as accumulation at […] phase at 1 uM after 48 hrs by propidium iodide/RNAse staining-based FACS analysis (reference value: 8.02 %); assay type: functional
# MCF7 [3] = assay: Cell cycle arrest in human MCF7 cells assessed as accumulation at […] phase at 3 uM after 48 hrs by propidium iodide/RNAse staining-based FACS analysis (reference value: 8.02 %); assay type: functional
# MCF7 [4] = assay: Induction of apoptosis in human MCF7 cells assessed as early apoptotic cells at 2 uM after 48 hrs by annexin V staining-based flow cytometry (reference value: 0.205 %); assay type: functional
# MCF7 [5] = assay: Induction of apoptosis in human MCF7 cells assessed as early apoptotic cells at 3 uM after 48 hrs by annexin V staining-based flow cytometry (reference value: 0.205 %); assay type: functional
# MCF7 [6] = assay: Induction of apoptosis in human MCF7 cells assessed as apoptotic cells at 1 uM after 48 hrs by annexin V staining-based flow cytometry (reference value: 3.44 %); assay type: functional
# MCF7 [7] = assay: Induction of apoptosis in human MCF7 cells assessed as apoptotic cells at 2 uM after 48 hrs by annexin V staining-based flow cytometry (reference value: 3.44 %); assay type: functional
# MCF7 [8] = assay: Induction of apoptosis in human MCF7 cells assessed as reduction in cyclin B1 protein expression at 2 uM by Western blotting analysis; assay type: functional, cell-based
# In short: (§1)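 MCF-7 seeded at 5 × 10⁴/cm² and exposed at 24 h to 2 µM compound for 0, 4, 8, 16 and 24 h. Lysates separated on 12% SDS gels, transferred to nitrocellulose, blocked in 5% milk. Primary antibodies applied overnight at 4 °C, then secondary 1 h at room temperature. Detection by ECL chemiluminescence with β-actin as loading reference.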
# MCF7 [9] = assay: Induction of apoptosis in human MCF7 cells assessed as reduction in phosphorylated pRb expression at 2 uM after 16 hrs by Western blotting analysis relative to control; assay type: functional; parameters: scale not given: the % may be the effect or the level left
# In short: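 MCF-7 seeded at 5 × 10⁴ cells/cm², exposed after 24 h to 2 µM for 0, 4, 8, 16 and 24 h. Lysed in SDS sample buffer, run on 12% acrylamide gels, transferred to nitrocellulose and blocked with 5% milk. Primary antibodies overnight at 4 °C (total or phospho-pRb, β-actin), secondary 1 h at room temperature, ECL chemiluminescence detection.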
# MCF7 [10] = assay: Induction of apoptosis in human MCF7 cells assessed as reduction in c-myc expression at 2 uM after 24 hrs by Western blotting analysis relative to control; assay type: functional; parameters: scale not given: the % may be the effect or the level left; in short: as §1
# MCF7 [11] = assay: Induction of apoptosis in human MCF7 cells assessed as increase in phosphorylated p53 level at 2 uM after 4 to 24 hrs by Western blotting analysis relative to control; assay type: functional, cell-based; in short: as §1
# MCF7 [12] = assay: Induction of apoptosis in human MCF7 cells assessed as increase in PARP cleavage at 2 uM after 4 to 24 hrs by Western blotting analysis relative to control; assay type: functional, cell-based; in short: as §1
# [13] = target: Mitogen-activated protein kinase; ERK1/ERK2 (Homo sapiens) (UniProt P27361+P28482); assay: Increase of p44/42 MAPK phosphorylation in human MCF7 cells at 2 uM up to 4 hrs by Western blotting analysis relative to control; assay type: cell-based; in short: as §1
# Chain of Mitogen-activated protein kinase; ERK1/ERK2 (Homo sapiens) (P27361 whole entry, looked up): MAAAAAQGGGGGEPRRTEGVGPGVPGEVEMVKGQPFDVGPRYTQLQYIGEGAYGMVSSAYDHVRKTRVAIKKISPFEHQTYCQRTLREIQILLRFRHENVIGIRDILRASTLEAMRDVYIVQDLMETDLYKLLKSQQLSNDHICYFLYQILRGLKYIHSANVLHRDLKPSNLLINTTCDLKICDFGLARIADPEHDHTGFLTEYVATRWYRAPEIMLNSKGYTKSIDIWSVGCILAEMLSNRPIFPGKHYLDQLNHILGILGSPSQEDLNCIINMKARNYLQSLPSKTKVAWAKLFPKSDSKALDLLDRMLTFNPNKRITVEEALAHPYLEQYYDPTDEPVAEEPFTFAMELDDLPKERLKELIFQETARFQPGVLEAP
# Chain of Mitogen-activated protein kinase; ERK1/ERK2 (Homo sapiens) (P28482 whole entry, looked up): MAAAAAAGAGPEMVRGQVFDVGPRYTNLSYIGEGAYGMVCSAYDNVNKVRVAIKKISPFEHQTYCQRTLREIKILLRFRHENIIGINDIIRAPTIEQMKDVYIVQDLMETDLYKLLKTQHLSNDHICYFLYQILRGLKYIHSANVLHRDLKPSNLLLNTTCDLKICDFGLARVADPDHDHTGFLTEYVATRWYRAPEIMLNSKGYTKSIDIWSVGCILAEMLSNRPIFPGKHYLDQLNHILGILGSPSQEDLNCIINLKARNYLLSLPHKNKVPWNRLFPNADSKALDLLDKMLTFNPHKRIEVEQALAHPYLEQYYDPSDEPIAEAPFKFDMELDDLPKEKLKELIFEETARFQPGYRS
# Mus musculus = assay: Toxicity in C57BL/6 mouse allografted with mouse E0771 cells assessed as diarrhea at 5 to 15 mg/kg, po; assay type: organism-based; parameters: dose 5-15 mg/kg, route oral; conditions: in vivo
# In short: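 C57BL/6 mice (10 per group) injected subcutaneously in the right side with 1 × 10⁶ E0771 cells. At day 9, with tumours at 75 mm³, mice were randomised to oral vehicle (1% methylcellulose) or 5, 10 or 15 mg/kg on six occasions. Animals were monitored to day 42 for survival and for signs of toxicity such as hair loss or diarrhoea.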
# A549 = assay: Cytotoxicity against human A549 cells after 3 days by SRB assay; assay type: functional, cell-based; conditions: A549, 72 h
# In short: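 Cells seeded in quadruplicate at 5 × 10³ cells/cm². Compound added at 24 h over increasing concentrations for 3 days. Cells fixed with cold 10% TCA, stained with 0.4% sulforhodamine B in 1% acetic acid, dye solubilized in 10 mM Tris pH 10.5, OD read at 492 nm. IC50 taken by linear interpolation of the semi-log dose-response curve. DMSO below 0.1% final.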
# [14] = Cytotoxicity against human MCF10A cells after 3 days by SRB assay; assay type: cell-based; conditions: MCF-10A, 72 h
# In short: (§2)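 Cells seeded at 5 × 10³ cells/cm² in quadruplicate and, after 24 h, treated with increasing concentrations for 3 days. Compounds diluted from DMSO stock, final DMSO <0.1% v/v. Cells were fixed with cold 10% TCA, stained with 0.4% sulforhodamine B in 1% acetic acid, and dye solubilised in 10 mM Tris-base pH 10.5. OD read at 492 nm. IC50 obtained by linear interpolation on a semi-log dose-response curve.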
# RKO = assay: Cytotoxicity against human RKO cells after 3 days by SRB assay; assay type: functional, cell-based; conditions: 72 h; in short: as §2
# [15] = Therapeutic index, ratio of IC50 for human MCF10A cells to IC50 for human MCF7 cells; assay type: cell-based, MCF-10A; conditions: MCF10A cells versus MCF7 cells, read-out: Ratio IC50
# [16] = Therapeutic index, ratio of IC50 for human MCF10A cells to IC50 for human MDA-MB-231 cells; assay type: cell-based, MCF-10A; conditions: MCF10A cells versus MDA-MB-231 cells, read-out: Ratio IC50
# [17] = Therapeutic index, ratio of IC50 for human MCF10A cells to IC50 for mouse E0771 cells; assay type: cell-based, MCF-10A; conditions: MCF10A cells versus E0771 cells, read-out: Ratio IC50
# [18] = Therapeutic index, ratio of IC50 for human CCD-18Co cells to IC50 for human SW480 cells; assay type: cell-based; conditions: CCD-18Co cells versus SW480 cells, read-out: Ratio IC50
# MCF7 [19] = assay: Cytotoxicity against human MCF7 cells assessed as reduction in cell viability at 1 uM after 3 days by SRB assay relative to control; assay type: functional
# In short: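 MCF-7 seeded at high density (5 × 10⁴/cm²) and treated at 24 h with compound for 3 days, with or without 20 mM NAC. Viable cells quantified by sulforhodamine B staining, OD 492 nm. Viability reduction expressed versus untreated controls.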
# MCF7 [20] = assay: Cell cycle arrest in human MCF7 cells assessed as accumulation at G0-G1 phase at 2 uM after 24 hrs by propidium iodide/RNAse staining-based FACS analysis (reference value: 42.34 %); assay type: functional
# MCF7 [21] = assay: Cell cycle arrest in human MCF7 cells assessed as accumulation at S phase at 2 uM after 24 hrs by propidium iodide/RNAse staining-based FACS analysis (reference value: 49.46 %); assay type: functional
# MCF7 [22] = assay: Cell cycle arrest in human MCF7 cells assessed as accumulation at S phase at 3 uM after 24 hrs by propidium iodide/RNAse staining-based FACS analysis (reference value: 49.46 %); assay type: functional
structure (smiles),measurement,setting,value
C=C1CC[C@@H]2[C@](C)(CCC[C@]2(C)C(=O)OC)[C@H]1Cc1c(C)ccc2c1C(=O)C=CC2=O,Activity,MCF7 [1],5.08%
same,Activity,MCF7 [2],15.56%
same,Activity,MCF7 [3],39.91%
same,Activity,MCF7 [4],12.5%
same,Activity,MCF7 [5],19.5%
same,Activity,MCF7 [6],11.07%
same,Activity,MCF7 [7],29.13%
same,Activity,MCF7 [8],Active
same,Activity,MCF7 [9],90%
same,Activity,MCF7 [10],80%
same,Activity,MCF7 [11],Active
same,Activity,MCF7 [12],Active
same,Activity,[13],Active
same,Activity,Mus musculus,Non-toxic
same,pIC50,A549,5.86
same,pIC50,[14],5.50
same,pIC50,RKO,6.23
same,selectivity ratio,[15],9
same,selectivity ratio,[16],6.85
same,selectivity ratio,[17],8.08
same,selectivity ratio,[18],0.36
same,viability,MCF7 [19],90.21%
same,Activity,MCF7 [20],66.6%
same,Activity,MCF7 [21],29.15%
same,Activity,MCF7 [22],4.25%
